We go through one compound from ChEMBL document CHEMBL1240420, “Synthesis and biological evaluation of cinnamido linked pyrrolo[2,1-c][1,4]benzodiazepines as antimitotic agents” (Eur J Med Chem, 2010).

Assay [1] deals with SiHa. Kind of assay: Cytotoxicity against human SiHa cells after 48 hrs by SRB assay. The assay is classed as functional. The method, boiled down: (§1)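 Cells grown in RPMI 1640 with 10% FBS and 2 mM L-glutamine, plated and left 24 h at 37 °C/5% CO2, then exposed continuously for 48 h to 0.1, 1, 10 and 100 µM in triplicate wells. Fixed with cold TCA (10% final), stained with 0.4% SRB, eluted with 10 mM Tris base, read at 540 nm (690 nm reference). GI50 from [(Ti−Tz)/(C−Tz)]×100 = 50; mean of three determinations.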

Assay [2] deals with MCF7. Kind of assay: Cell cycle arrest in human MCF7 cells assessed as accumulation at G0 phase after 48 hrs using FITC/propidium iodide staining by flow cytometry. The assay is classed as functional, cell-based. The method, boiled down:
(§2)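 MCF7 cells in 6-well plates were exposed for 48 h, harvested with trypsin–EDTA, and fixed in ice-cold 70% ethanol at 4 °C for 30 min. They were then stained with a propidium iodide solution containing trisodium citrate and Triton X-100 for 30 min in the dark. DNA content was read by flow cytometry on 20,000 events, and cells were scored by cell-cycle phase from histograms.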

The test system of assay [3] is HOP-62. Kind of assay: Cytotoxicity against human HOP62 cells after 48 hrs by SRB assay. The format is functional. The conditions noted are these: HOP-62, 48 h. The method, boiled down: (§3)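 Cells were grown in RPMI 1640 with 10% FBS and 2 mM L-glutamine, plated 24 h before dosing, then given continuous 48 h exposure at 0.1, 1, 10 and 100 µM in triplicate wells. Cells were fixed with cold TCA (10% final, 60 min, 4 °C), stained with 0.4% SRB in 1% acetic acid for 20 min, eluted with 10 mM Tris base, and read at 540/690 nm. GI50 was taken from [(Ti−Tz)/(C−Tz)]×100 = 50; three determinations were averaged.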
(In general: The SRB assay estimates cell density from bound dye.)

Assay [4] has as its system A549. Kind of assay: Cytotoxicity against human A549 cells after 48 hrs by SRB assay. The format is functional. The conditions noted are these: A549, 48 h. In a few lines:
as §3

Assay [5] relates to COLO 205. Kind of assay: Cytotoxicity against human COLO205 cells after 48 hrs by SRB assay. The format is functional. The conditions noted are these: COLO 205, 48 h. In a few lines: as §3
The subject of assay [6] is MCF7. Kind of assay: Induction of apoptosis in human MCF7 cells assessed as nuclear condensation at 2 uM after 48 hrs by fluorescence microscopy. The assay is classed as functional, cell-based. In a few lines:
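MCF7 cells on cover slips in 6-well plates treated 48 h at 1–3 µM. Nocodazole and podophyllotoxin (1 µM) served as controls. Fixed in 3% paraformaldehyde/0.02% glutaraldehyde, stained with Hoechst (5 µM, 30 min), washed in PBS and imaged by fluorescence microscopy with DAPI filters. Five fields of view examined.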

Assay [7] deals with Tubulin (Homo sapiens) (UniProt P68371+Q9H4B7+P0DPH7+P68366+Q13509+Q71U36+P04350+Q3ZCM7+P07437+P68363+Q9BQE3+Q6PEY2+Q13885+Q9BVA1+Q9BUF5). Kind of assay: Inhibition of tubulin polymerization in human MCF7 cells at 2.5 uM by immunohistochemistry. The assay is classed as cell-based. In a few lines:
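MCF7 cells on glass cover slips exposed 48 h to 2.5 µM. Fixed with 3% paraformaldehyde/0.02% glutaraldehyde, permeabilized in −20 °C methanol, blocked with 1% BSA. Stained with mouse monoclonal anti-tubulin plus FITC secondary, then confocal imaging of microtubule network integrity. Nocodazole and taxol (2.5 µM) run as controls; untreated cells as baseline.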

For assay [8], the species on record is Bos taurus. Kind of assay: Inhibition of bovine tubulin at 2.5 uM after 3 hrs relative to control.
Assay [9] deals with MCF7. Kind of assay: Cytotoxicity against human MCF7 cells after 48 hrs by SRB assay. The format is functional. Particulars: MCF7, 48 h. In a few lines:
as §3

In assay [10] the test system is KB. Kind of assay: Cytotoxicity against human KB cells after 48 hrs by SRB assay. The assay is classed as functional. The method, boiled down:
as §3

Assay [11] in a line: Inhibition of bovine tubulin after 3 hrs. Set-up: species or system Bos taurus. The method, boiled down: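 Bovine brain tubulin purified by three polymerization/depolymerization cycles. A340 read every 2 min for 3 h at 37 °C, nocodazole as control. IC50 taken as the concentration halving assembly versus control.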
Assay [12] concerns ZR-75-1. Kind of assay: Cytotoxicity against human ZR-75-1 cells after 48 hrs by SRB assay. The assay is classed as functional. The conditions noted are these: ZR-75-1, 48 h. In a few lines:
as §1

In assay [13] the test system is PC-3. Kind of assay: Cytotoxicity against human PC3 cells after 48 hrs by SRB assay. The format is functional. Particulars: PC-3, 48 h. The method, boiled down: as §3
In assay [14] the test system is A2780. Kind of assay: Cytotoxicity against human A2780 cells after 48 hrs by SRB assay. The assay is classed as functional. Particulars: A2780, 48 h. In a few lines:
as §3

Assay [15] is described as follows: Cytotoxicity against human DWD cells after 48 hrs by SRB assay. The format is functional. The method, boiled down:
as §3

A short description of assay [16]: Cytotoxicity against human GURAV cells after 48 hrs by SRB assay. The format is functional. In a few lines:
as §3

Assay [17] deals with MCF7. Kind of assay: Cell cycle arrest in human MCF7 cells assessed as accumulation at G2/M phase after 48 hrs using FITC/propidium iodide staining by flow cytometry. The format is functional, cell-based. The method, boiled down: as §2
A general note: A flow cytometer gives signals particle by particle.

Active and inactive are the calls of the source. The rule behind the calls is not given here.

As usually defined, the GI50 is the concentration giving 50% growth inhibition. Read a high GI50 as less potent growth inhibition. Broadly, the inhibition is how much of the control response was suppressed. As usually defined, the IC50 is the midpoint of a concentration-inhibition curve. A lower IC50 goes with higher potency. `COc1cc(/C=C/C(=O)N2CCN(C(=O)/C=C/c3ccc(OCCCCOc4cc5c(cc4OC)C(=O)N4CCC[C@H]4C=N5)c(OC)c3)CC2)ccc1OCCCCOc1cc2c(cc1OC)C(=O)N1CCC[C@H]1C=N2`: the GI50 in [1] is under 100 nM; in assay [3], under 100 nM; in assay [4], under 100 nM; in [5], 150 nM; in assay [9], 150 nM; in assay [10], under 100 nM. Moreover, the 50% growth inhibitory concentration (GI50) in assay [12] was 150 nM; in [13], 160 nM; in assay [14], under 100 nM; in [15] it was 120 nM; in assay [16] it was under 100 nM. Also, the result in assay [2], in assay [6] and in assay [17] was Active. In addition, in assay [7], the inhibition entry was “Active”. For the same compound, in assay [8], the inhibition was found to be 40%. The compound further displayed an IC50 in assay [11] of 27900 nM.
